Assay results from ChEMBL document CHEMBL1123553, “Synthesis and antimalarial and antitumor effects of 2-amino-4-(hydrazino and hydroxyamino)-6-[(aryl)thio]quinazolines” (1987).
Blank lines part the entries; values can stand above or below the compound they belong to.

Legend:
Assay type in all cases: functional
Mus musculus [1] = assay: Antimalarial activity against Plasmodium berghei strain in mice (Mus musculus) by parentral route and change in mean survival time in days was determined at 80 mg/kg subcutaneous dose
Outline: (§1)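 Normal drug-sensitive P. berghei strain in mice. Test agents dissolved or suspended in peanut oil and given as a single sc dose 72 h postinfection, five mice per dose group. ΔMST = mean survival time of treated mice minus that of controls (days). 60-day survivors are excluded from the treated mean and scored as cured. Minimum active response is a 100% increase in MSTT.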

Mus musculus [2] = assay: Antimalarial activity against Plasmodium berghei strain in mice (Mus musculus) by parentral route and change in mean survival time in days was determined at 40 mg/kg subcutaneous dose; outline: as §1
Mus musculus [3] = assay: Antimalarial activity against Plasmodium berghei strain in mice (Mus musculus) by parentral route and change in mean survival time in days was determined at 640 mg/kg subcutaneous dose; outline: as §1
Mus musculus [4] = assay: Antimalarial activity against Plasmodium berghei strain in mice (Mus musculus) by parentral route and change in mean survival time in days was determined at 160 mg/kg subcutaneous dose; outline: as §1
Mus musculus [5] = assay: Antimalarial activity against Plasmodium berghei strain in mice (Mus musculus) by parentral route and change in mean survival time in days was determined at 320 mg/kg subcutaneous dose; outline: as §1
L1210 [6] = assay: Anti tumor activity against L1210 leukemia in tissue culture and the molar concentration required to reduce the number of L1210 cells; conditions: Mus musculus, L1210, read-out: ID50
Outline: (§2)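 L1210 leukemia cells in tissue culture were incubated with the test drug for 2 days and the cell number was then assessed. ID50 is the molar drug concentration that reduces the number of L1210 cells by 50%.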

L1210 [7] = assay: Anti tumor activity against L1210 leukemia in tissue culture and the molar concentration required to reduce the number of L1210 cells by 50% was determined.; conditions: Mus musculus, L1210, read-out: ID50; outline: as §2

SMILES: O=S(=O)(c1ccc2ccccc2c1)c1ccc2nc(NO)nc(NO)c2c1
Delta MST (Mus musculus [1]): 3.3 days
Delta MST (Mus musculus [2]): 1.1 days
Delta MST (Mus musculus [3]): 10.7 days
Delta MST (Mus musculus [4]): 5.9 days
Delta MST (Mus musculus [5]): 8.1 days

SMILES: CN(N)c1nc(N)nc2ccc(Sc3cccc(C(F)(F)F)c3)cc12
Delta MST (Mus musculus [1]): 8.9 days
Delta MST (Mus musculus [2]): 5.7 days
Delta MST (Mus musculus [4]): 12.3 days

SMILES: NNc1nc(N)nc2ccc(Sc3cccc(C(F)(F)F)c3)cc12
Delta MST (Mus musculus [1]): 3.1 days
Delta MST (Mus musculus [2]): 0.5 days
Delta MST (Mus musculus [3]): 15.7 days
Delta MST (Mus musculus [4]): 6.9 days
Delta MST (Mus musculus [5]): 11.9 days

SMILES: NNc1nc(N)nc2ccc(S(=O)(=O)c3ccc4ccccc4c3)cc12
Delta MST (Mus musculus [1]): 1.3 days
Delta MST (Mus musculus [2]): 0.5 days
Delta MST (Mus musculus [3]): 4.5 days
Delta MST (Mus musculus [4]): 2.3 days
Delta MST (Mus musculus [5]): 3.5 days

SMILES: Nc1nc(NO)c2cc(S(=O)(=O)c3ccc4ccccc4c3)ccc2n1
Delta MST (Mus musculus [1]): 8.9 days
Delta MST (Mus musculus [2]): 6.1 days
Delta MST (Mus musculus [3]): 15.3 days
Delta MST (Mus musculus [4]): 11.1 days
Delta MST (Mus musculus [5]): 14.1 days

IC50 (L1210 [6]): 0.11 µM
SMILES: Nc1nc(N)c2cc(S(=O)(=O)c3ccc4ccccc4c3)ccc2n1

SMILES: CONc1nc(N)nc2ccc(S(=O)(=O)c3ccc4ccccc4c3)cc12
Delta MST (Mus musculus [1]): 5.7 days
Delta MST (Mus musculus [2]): 3.9 days
Delta MST (Mus musculus [4]): 9.1 days
Delta MST (Mus musculus [5]): 12.7 days

SMILES: ONc1nc(NO)c2cc(Sc3cccc(C(F)(F)F)c3)ccc2n1
Delta MST (Mus musculus [1]): 3.1 days
Delta MST (Mus musculus [2]): 1.7 days
Delta MST (Mus musculus [4]): 9.7 days
Delta MST (Mus musculus [5]): 10.7 days

SMILES: Nc1nc(NO)c2cc(Sc3cccc(C(F)(F)F)c3)ccc2n1
Delta MST (Mus musculus [1]): 5.1 days
Delta MST (Mus musculus [2]): 3.5 days
Delta MST (Mus musculus [4]): 8.1 days
Delta MST (Mus musculus [5]): 10.3 days

SMILES: CONc1nc(N)nc2ccc(Sc3cccc(C(F)(F)F)c3)cc12
Delta MST (Mus musculus [1]): 6.9 days
Delta MST (Mus musculus [2]): 5.7 days
Delta MST (Mus musculus [4]): 9.7 days
IC50 (L1210 [7]): 24 µM

SMILES: CN(N)c1nc(N)nc2ccc(S(=O)(=O)c3ccc4ccccc4c3)cc12
Delta MST (Mus musculus [1]): 2.3 days
Delta MST (Mus musculus [2]): 0.5 days
Delta MST (Mus musculus [3]): 10.7 days
Delta MST (Mus musculus [4]): 4.3 days
Delta MST (Mus musculus [5]): 7.1 days
